# Experimental data taken from ChEMBL document CHEMBL4011602, “Xanthine oxidase inhibitory activity of nicotino/isonicotinohydrazides: A systematic approach from in vitro, in silico to in vivo studies” (Bioorg Med Chem, 2017).
# Key:
# [1] = target: T1, Xanthine dehydrogenase/oxidase (Bos taurus, UniProt P80457); assay: Inhibition of bovine xanthine oxidase using xanthine as substrate preincubated for 10 mins followed by substrate addition measured for 15 mins by spectrophotometric method
# Rattus norvegicus [2] = assay: In vivo inhibition of xanthine oxidase in Wistar rat assessed as retention time of 6-MP at 50 mg/kg, ip using 6-mercaptopurine as substrate after 6 hrs by UPLC method (reference value: 4.912 min); format: functional, organism-based
# Rattus norvegicus [3] = assay: In vivo inhibition of xanthine oxidase in Wistar rat assessed as peak area of 6-MP at 50 mg/kg, ip using 6-mercaptopurine as substrate after 6 hrs by UPLC method (reference value: 7.3 mAU); format: functional
# [4] = target: T1, Xanthine dehydrogenase/oxidase; assay: Competitive inhibition of bovine xanthine oxidase using varying levels of xanthine as substrate preincubated for 10 mins followed by substrate addition measured for 15 mins by Lineweaver-Burk plot/Dixon plot analysis
# Procedure, shortened: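 Run like the inhibition assay: XO (0.003 units/well) in 50 mM phosphate buffer pH 7.4, inhibitor in 90% DMSO, preincubated 10 min at 30 °C. Varied inhibitor and xanthine concentrations (0.0375, 0.075, 0.15, 0.300 mM), absorbance change at 295 nm over 15 min.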
# Rattus norvegicus [5] = assay: In vivo inhibition of xanthine oxidase in Wistar rat at 50 mg/kg, ip using 6-mercaptopurine as substrate after 6 hrs by UPLC method relative to control; format: functional
# [6] = target: Xanthine dehydrogenase/oxidase (Bos taurus) (UniProt P80457)
# Xanthine dehydrogenase/oxidase (Bos taurus), sequence (P80457 whole entry, looked up): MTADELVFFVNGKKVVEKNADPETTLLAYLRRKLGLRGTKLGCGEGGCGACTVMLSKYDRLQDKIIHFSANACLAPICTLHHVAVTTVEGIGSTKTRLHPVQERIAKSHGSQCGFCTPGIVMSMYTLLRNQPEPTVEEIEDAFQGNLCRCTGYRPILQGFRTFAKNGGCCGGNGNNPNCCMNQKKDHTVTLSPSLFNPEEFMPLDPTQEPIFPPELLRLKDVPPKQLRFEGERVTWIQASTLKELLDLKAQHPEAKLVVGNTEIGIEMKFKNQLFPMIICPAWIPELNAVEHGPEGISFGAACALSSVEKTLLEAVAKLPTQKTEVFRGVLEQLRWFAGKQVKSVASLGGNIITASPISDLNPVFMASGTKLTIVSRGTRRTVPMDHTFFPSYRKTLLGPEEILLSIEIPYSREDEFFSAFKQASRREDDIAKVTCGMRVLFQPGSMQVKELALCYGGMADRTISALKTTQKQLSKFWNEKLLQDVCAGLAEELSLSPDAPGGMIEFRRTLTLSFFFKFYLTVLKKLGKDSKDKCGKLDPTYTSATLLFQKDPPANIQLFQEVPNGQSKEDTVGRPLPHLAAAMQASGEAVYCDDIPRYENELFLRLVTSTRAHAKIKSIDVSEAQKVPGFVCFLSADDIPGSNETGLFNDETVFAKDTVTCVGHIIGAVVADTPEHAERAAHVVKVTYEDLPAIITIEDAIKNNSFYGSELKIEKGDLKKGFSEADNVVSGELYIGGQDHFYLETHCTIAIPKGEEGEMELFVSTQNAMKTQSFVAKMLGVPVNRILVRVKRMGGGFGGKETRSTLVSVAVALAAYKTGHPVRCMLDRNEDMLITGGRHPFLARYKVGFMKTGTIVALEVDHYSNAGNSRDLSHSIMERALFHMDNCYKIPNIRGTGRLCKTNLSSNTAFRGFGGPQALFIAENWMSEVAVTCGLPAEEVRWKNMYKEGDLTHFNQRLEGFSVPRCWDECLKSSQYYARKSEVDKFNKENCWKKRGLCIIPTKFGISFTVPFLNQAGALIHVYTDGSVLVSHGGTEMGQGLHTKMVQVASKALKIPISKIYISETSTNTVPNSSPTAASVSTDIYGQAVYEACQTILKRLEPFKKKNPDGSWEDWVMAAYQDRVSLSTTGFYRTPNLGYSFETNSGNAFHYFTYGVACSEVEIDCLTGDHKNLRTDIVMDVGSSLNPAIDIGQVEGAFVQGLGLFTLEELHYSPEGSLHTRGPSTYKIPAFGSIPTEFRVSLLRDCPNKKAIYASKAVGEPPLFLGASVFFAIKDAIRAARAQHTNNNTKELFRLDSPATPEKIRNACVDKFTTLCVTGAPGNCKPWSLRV
# T1 sequence (P80457 whole entry): as the sequence (P80457 whole entry, looked up) above
Compound,IC50 ([1]; read-out: IC50),IC50 [1],also measured
O=C(N/N=C/c1ccccc1Br)c1cccnc1,198 µM,,
O=C(N/N=C/c1ccc([N+](=O)[O-])cc1)c1cccnc1,,Not Active,
O=C(N/N=C/c1cccc([N+](=O)[O-])c1)c1cccnc1,184 µM,,
O=C(N/N=C/c1cccc(Cl)c1)c1ccncc1 [N'-(3-CHLOROBENZYLIDENE)ISONICOTINOHYDRAZIDE],206 µM,,
O=C(N/N=C/c1ccc(O)c(O)c1)c1cccnc1,10 µM,,Retention time (Rattus norvegicus [2]): 4.9 min; Activity (Rattus norvegicus [3]): 0.001 mAU; Ki [4]: 7.27 µM
O=C(N/N=C/c1c(O)cc(O)cc1O)c1ccncc1,0.96 µM,,Retention time (Rattus norvegicus [2]): 4.92 min; inhibition in vivo at 50 mg/kg (Rattus norvegicus [5]): 44%; Activity (Rattus norvegicus [3]): 73.5 mAU; Ki [4]: 0.82 µM
CCOc1cccc(/C=N/NC(=O)c2ccncc2)c1O,54.8 µM,,Ki [4]: 51.3 µM
COc1ccc(/C=N/NC(=O)c2cccnc2)cc1OC,,Not Active,
O=C(N/N=C/c1ccc(O)cc1)c1cccnc1,184 µM,,
COc1ccc(/C=N/NC(=O)c2cccnc2)c(OC)c1OC,,Not Active,
COc1cccc(/C=N/NC(=O)c2cccnc2)c1O,175 µM,,
CCOc1ccc(/C=N/NC(=O)c2ccncc2)cc1OCC,,Not Active,
COc1ccc(O)c(/C=N/NC(=O)c2ccncc2)c1,,Not Active,
O=C(N/N=C/c1cc(O)cc(O)c1)c1cccnc1,161 µM,,
O=C(N/N=C/c1ccc(Cl)cc1)c1cccnc1,195 µM,,
Oc1ncnc2[nH]ncc12 [ALLOPURINOL],,,Retention time (Rattus norvegicus [2]): 4.93 min; inhibition in vivo at 50 mg/kg (Rattus norvegicus [5]): 100%; Activity (Rattus norvegicus [3]): 166.3 mAU
O=C(N/N=C/c1cccc([N+](=O)[O-])c1)c1ccncc1,174 µM,,
O=C(N/N=C/c1ccccc1[N+](=O)[O-])c1cccnc1,,Not Active,
O=C(N/N=C/c1ccc(O)cc1)c1ccncc1,,Not Active,

Compound,IC50 ([1]; read-out: IC50),IC50 [1],also measured
COc1ccc(/C=N/NC(=O)c2ccncc2)cc1O,,Not Active,
O=C(N/N=C/c1ccccc1Cl)c1ccncc1,,Not Active,
O=C(N/N=C/c1ccccc1)c1cccnc1 [NICOTINIC ACID BENZYLIDENE-HYDRAZIDE],211 µM,,
O=C(N/N=C/c1ccc(Cl)cc1Cl)c1cccnc1,,Not Active,
O=C(N/N=C/c1cc([N+](=O)[O-])ccc1Cl)c1ccncc1,,Not Active,
COc1ccccc1/C=N/NC(=O)c1cccnc1,,Not Active,
COc1ccc(/C=N/NC(=O)c2ccncc2)cc1OC [VERAZIDE],,Not Active,
COc1cccc(/C=N/NC(=O)c2ccncc2)c1O,21.1 µM,,Ki [4]: 15 µM
O=C(N/N=C/c1ccc(Cl)cc1)c1ccncc1,179 µM,,
O=C(N/N=C/c1ccc(O)c(O)c1O)c1cccnc1,,Not Active,
O=C(N/N=C/c1ccccc1F)c1cccnc1,174 µM,,
O=C(N/N=C/c1cccc(O)c1)c1ccncc1,,Not Active,
COc1cccc(O)c1/C=N/NC(=O)c1cccnc1,,Not Active,
CCOc1ccccc1/C=N/NC(=O)c1ccncc1,,Not Active,
O=C(N/N=C/c1cccc(Cl)c1)c1cccnc1,205 µM,,
COc1ccc(O)c(/C=N/NC(=O)c2cccnc2)c1,,Not Active,
CN(C)c1ccc(/C=N/NC(=O)c2ccncc2)cc1 [N'-(4-DIMETHYLAMINOBENZYLIDENE)ISONICOTINOHYDRAZIDE],,Not Active,
CCOc1ccc(/C=N/NC(=O)c2cccnc2)cc1,242 µM,,
O=C(N/N=C/c1ccccc1F)c1ccncc1,,Not Active,

Compound,IC50 ([1]; read-out: IC50),IC50 [1],also measured
O=C(N/N=C/c1ccccc1)c1ccncc1 [N'-BENZYLIDENE ISONICOTINOHYDRAZIDE],,Not Active,
Cc1ccc(O)c(/C=N/NC(=O)c2cccnc2)c1,,Not Active,
CCOc1cccc(/C=N/NC(=O)c2cccnc2)c1O,264 µM,,
CCOc1ccc(/C=N/NC(=O)c2ccncc2)cc1O,,Not Active,
Cc1ccccc1/C=N/NC(=O)c1cccnc1,180 µM,,
O=C(N/N=C/c1ccc([N+](=O)[O-])cc1)c1ccncc1 [N'-(4-NITROBENZYLIDENE)ISONICOTINOHYDRAZIDE],,Not Active,
O=C(N/N=C/c1ccccc1[N+](=O)[O-])c1ccncc1,,Not Active,
O=C(N/N=C/c1ccc(Cl)cc1Cl)c1ccncc1,,Not Active,
CSc1ccc(/C=N/NC(=O)c2cccnc2)cc1,,Not Active,
O=C(O)c1cccnc1 [NIACIN],,,IC50 [6]: 518 µM
CCOc1ccc(/C=N/NC(=O)c2ccncc2)cc1,330 µM,,
O=C(N/N=C/c1ccccc1O)c1ccncc1 [SALINAZID],,Not Active,
CCOc1ccccc1/C=N/NC(=O)c1cccnc1,,Not Active,
O=C(N/N=C/c1ccc(O)c(O)c1)c1ccncc1,12.4 µM,,Retention time (Rattus norvegicus [2]): 4.95 min; inhibition in vivo at 50 mg/kg (Rattus norvegicus [5]): 28%; Activity (Rattus norvegicus [3]): 47.4 mAU; Ki [4]: 15.5 µM
CSc1ccc(/C=N/NC(=O)c2ccncc2)cc1,,Not Active,
CN(C)c1ccc(/C=N/NC(=O)c2cccnc2)cc1,,Not Active,
O=C(N/N=C/c1ccc(O)cc1O)c1ccncc1,,Not Active,
O=C(N/N=C/c1cccc(O)c1)c1cccnc1,,Not Active,
